These results are taken from article PMC2948526 (Antiviral chemistry & chemotherapy, 2010).

Structures are written as SMILES. A value given as a limit tells only on which side of the number the result lay.

Data set [1] deals with Ad4. Put plainly: Ad4 yield reduction assay. The format is cell-based, human adenovirus type-4. Conditions: A549 cells, 10 μM olomoucine II, 100 μM cidofovir or both. An outline of the steps: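 Confluent A549 monolayers were infected with 2,000 PFU/well Ad4 (multistep growth curve, MOI 0.01) for 1 h at 37°C with rocking. They were rinsed, then kept in medium with 10 μM test compound, 100 μM cidofovir, or both. Cells and media were harvested separately at 6–96 h, and released and total virus were titrated on A549 cells. The 0 h point is the inoculum.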

Data set [2] relates to human fetal foreskin fibroblast cells. Put plainly: Apoptosis as caspase-3/7 activity. The format is cell-based. Conditions: 15–50 μM olomoucine II; 24, 48, 72 h. An outline of the steps:
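Confluent HFFF cells (DMEM, 10% heat-inactivated FBS) were exposed for 24, 48 or 72 h to test compound dilutions, to mock treatment, or to serum deprivation. Caspase-3/7 activity was read by Caspase-Glo 3/7 luminescence, following the kit protocol. Values are blank-subtracted relative luminescence units ± SD.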

A short description of data set [3]: WST-1 cytotoxicity assay, A549 cells. Conditions: human, A549 cells (human lung carcinoma epithelial cells). The format is cell-based. In outline: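 A549 cells were grown in DMEM with 10% heat-inactivated FBS and antibiotics, then exposed to test compound. Viability was measured with a WST-1 kit, following the kit protocol, as absorbance at 450 nm.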
(In general: Tetrazolium dyes change colour on reduction, which living cells bring about.)

Data set [4] has as its system HFFF cells. Kind of data set: WST-1 cytotoxicity assay, HFFF cells. The format is cell-based, human. The following applies: 2.4–5.3 μM olomoucine II, WST-1, fibroblasts.
A short description of data set [5]: WST-1 cytotoxicity assay, HFFF cells. The format is cell-based, human. The following applies: human, HFFF cells (human fetal foreskin fibroblasts), confluent.
In data set [6] the test system is CDK9. The following applies: cited from earlier work.

On to `Nc1ccn(C[C@@H](CO)OCP(=O)(O)O)c(=O)n1` [Cidofovir, (S)-1-[3-hydroxy-2-(phosphonylmethoxy)propyl]-cytosine, reference compound], for which the figures for the “Reduction of total virus yield” value in data set [1] (24 h post-infection), in data set [1] (48 h post-infection) and in data set [1] (96 h post-infection) were 2 log (log10 PFU), 2 log and 3 log, respectively.
As usually defined, the CC50 is the concentration at which the toxic effect on the cells reaches its halfway point. A high value points to lower toxicity to the cells. Take `CC[C@H](CO)Nc1nc(NCc2ccccc2O)c2ncn(C(C)C)c2n1` [Olomoucine II, 6-(2-hydroxybenzylamino)-2-{[(1R)-(hydroxymethyl)propyl]amino}-9-isopropylpurine]: the Caspase-3/7 activity result in data set [2] is recorded as “caspase activation”. In data set [1] (24 h post-infection), the “Reduction of total virus yield” value is 5 log (log10 PFU). Further, the “Reduction of total virus yield” value in data set [1] (48 h post-infection) is 1 log. The “Reduction of total virus yield” value in data set [1] (96 h post-infection) is on record as “no overall effect on virus yield”. For the same compound, in data set [3], the CC50 at 48 h was > 100 µM, the CC50 at 96 h was > 100 µM and the CC50 at 120 h is > 100 µM. Further, in data set [4], the “Cytotoxicity at antiviral IC50 levels” value is given as “no significant cytotoxicity was detected”. In data set [5], the CC50 at 24 h is > 100 µM, the CC50 at 48 h came out at 73 ± 4 µM, the CC50 at 72 h was 16 ± 2 µM and the CC50 at 96 h stood at 17 ± 2 µM. The same compound came in with a CC50 at 168 h in data set [5] of 16 ± 3 µM. For the same compound, the “Higher inhibitory activity for CDK9 compared with roscovitine” value in data set [6] was 10 fold.
On to `CC[C@H](CO)Nc1nc(NCc2ccccc2)c2ncn(C(C)C)c2n1` [Roscovitine, 2-(R)-(1-ethyl-2-hydroxyethylamino)-6-benzylamino-9-isopropylpurine, reference compound], for which, in data set [3], the CC50 at 48 h is > 100 µM, the CC50 at 96 h was > 100 µM and the CC50 at 120 h is > 100 µM. Further, in data set [5], the CC50 at 24 h is > 100 µM; the CC50 at 48 h came to 84 ± 5 µM; the CC50 at 72 h came out at 21 ± 2 µM; the midpoint of cytotoxicity, the CC50 at 168 h, lay at 30 ± 4 µM.
